Laboratory results published in the RNAGym collection of RNA variant scans (doi:10.1126/science.aae0568).
This sample holds only a part of the variants without activity.

B1: tRNA (parent)
chain: GUUCCGUUGGCGUAAUGGUAACGCGUCUCCCUCCUAAGGAGAAGACUGCGGGUUCGAGUCCCGUACGGAACG

Variants of: B1
Test: yeast fitness relative to wild type (ratio to wild type); higher = fitter; tRNA-Arg(CCU), competitive growth, 37 C, YPD
How it was run: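 Start and end populations of a pooled competition were compared by 100-nucleotide paired-end sequencing of gene amplicons. The Saccharomyces cerevisiae strains carried tRNA-Arg(CCU) gene variants at the native genomic locus, synthesised with a 3% per-site mutation rate at 69 sites, and competed in YPD at 37°C for 24 hours in six parallel replicates. Darwinian fitness relative to wild type was based on the change in genotype frequencies. Genotypes required ≥ 100 starting reads, and estimates < 0.5 were set to 0.5.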

| Variant | yeast fitness |
| --- | --- |
| C4G C31U A57U | 0.665 |
| C4G C31U C55A | ≤ 0.5 |
| C4G C33G A40G | 0.528 |
| C4G C33G A65U | 0.605 |
| C4G C33U | 0.708 |
| C4G C33U A37U G38A A42C | ≤ 0.5 |
| C4G C34G | 0.574 |
| C4G C34G A40G G68A | ≤ 0.5 |
| C4G C34G A43U A70C | ≤ 0.5 |
| C4G C34G G56A U59A | ≤ 0.5 |
| C4G C34G G67A | ≤ 0.5 |
| C4G C34U | 0.624 |
| C4G C34U C66G | ≤ 0.5 |
| C4G C34U G41A | ≤ 0.5 |
| C4G C34U G63A | ≤ 0.5 |
| C4G C49A | 0.541 |
| C4G C49G | 0.682 |
| C4G C49G G56U U64C A65C A70C | 0.635 |
| C4G C49U | 0.933 |
| C4G C49U C66U | 0.681 |
| C4G C55A | 0.778 |
| C4G C55G | 0.612 |
| C4G C55U C61A | ≤ 0.5 |
| C4G C55U C66G | ≤ 0.5 |

| Variant | yeast fitness |
| --- | --- |
| C4G C60U | 0.817 |
| C4G C61G A65C | ≤ 0.5 |
| C4G C62A G67C | ≤ 0.5 |
| C4G C62U | 0.869 |
| C4G C62U A69U | 0.672 |
| C4G C66A | 0.61 |
| C4G G6A | 0.977 |
| C4G G6A C11U G23A A43G | ≤ 0.5 |
| C4G G6A C22G C62U A70C | ≤ 0.5 |
| C4G G6A C24U A40U C49A | ≤ 0.5 |
| C4G G6A C30A C34U C46U | ≤ 0.5 |
| C4G G6A G23A A43G G48C | ≤ 0.5 |
| C4G G6A U13G A14G A69U | ≤ 0.5 |
| C4G G6A U47A | 0.61 |
| C4G G6A U47G | ≤ 0.5 |
| C4G G6A U64A | 0.651 |
| C4G G6C C34G A42G C46G | ≤ 0.5 |
| C4G G6C C34G A42G G63C | ≤ 0.5 |
| C4G G6C G9A A20G C55A C61A | 0.615 |
| C4G G6C G25A C29A C31A C33G | 0.59 |
| C4G G6C G39C | 0.578 |
| C4G G9A A45C A57C G58C | ≤ 0.5 |
| C4G G9A A70C | 1.09 |
| C4G G9A C49A C55U | ≤ 0.5 |

| Variant | yeast fitness |
| --- | --- |
| C4G G9A G12C C29A G50C | ≤ 0.5 |
| C4G G9A G39A | 0.576 |
| C4G G9A G50C | 0.642 |
| C4G G9A U32C C33U | ≤ 0.5 |
| C4G G9C C27A A36G C46A C55U A65C | ≤ 0.5 |
| C4G G9C C34A A40C | 0.538 |
| C4G G9C C46A U59A U64A | ≤ 0.5 |
| C4G G9C G41A U53C C55U U59A A70U | ≤ 0.5 |
| C4G G9C G52A G63C | ≤ 0.5 |
| C4G G10A U13A U26G C27G C29U C33U U53C C61U | ≤ 0.5 |
| C4G G10C | 0.659 |
| C4G G10C G12A A36C U54G C60U A70G | 0.615 |
| C4G G10C G12C A21C G48C A57G G68C | 0.519 |
| C4G G10C U35C G38U C46G | ≤ 0.5 |
| C4G G10U A14U C24U C33U G52A | 0.544 |
| C4G G12A C27A C31A G52A G58C A70G | ≤ 0.5 |
| C4G G12A G52A | ≤ 0.5 |
| C4G G12C C33G G44C | ≤ 0.5 |
| C4G G12U A14C A57G | ≤ 0.5 |
| C4G G12U A14C C49U A65G | 0.513 |
| C4G G12U A14C U16C C49U A65G | ≤ 0.5 |
| C4G G17A A36U | 0.691 |
| C4G G17A A43U C60A | ≤ 0.5 |
| C4G G17A A57U U59C | ≤ 0.5 |

| Variant | yeast fitness |
| --- | --- |
| C4G G17A A69C | 0.525 |
| C4G G17A C30U G56A | ≤ 0.5 |
| C4G G17A C34A A43G G68A | ≤ 0.5 |
| C4G G17A C55G A70U | ≤ 0.5 |
| C4G G17A C61U | 0.56 |
| C4G G17A G25C C66U | ≤ 0.5 |
| C4G G17A G50A C55U G67C | ≤ 0.5 |
| C4G G17A U26C U28C A40G A70C | ≤ 0.5 |
| C4G G17A U28A C55U | ≤ 0.5 |
| C4G G17C A43C G51A | ≤ 0.5 |
| C4G G17C C33A G56C A70C | 0.542 |
| C4G G17C C33G U47A | 0.689 |
| C4G G17C C33G U59C | ≤ 0.5 |
| C4G G17C U59C | 0.746 |
| C4G G18A A45C | ≤ 0.5 |
| C4G G18A A57C | ≤ 0.5 |
| C4G G18C A37C A57C | ≤ 0.5 |
| C4G G18C A42U C46G | ≤ 0.5 |
| C4G G18C A45G C62A A69C | ≤ 0.5 |
| C4G G18C A57C | ≤ 0.5 |
| C4G G18C G58C C61U G68A | 0.615 |
| C4G G23A C55A C61A | 0.667 |
| C4G G23C C66A | ≤ 0.5 |
| C4G G25A A45G | ≤ 0.5 |

| Variant | yeast fitness |
| --- | --- |
| C4G G25A C49U G50U G63C | ≤ 0.5 |
| C4G G25C A45C C46A | 0.619 |
| C4G G38A C55U C60G | ≤ 0.5 |
| C4G G39C | 0.747 |
| C4G G41A A45U | 0.537 |
| C4G G41A A45U G56C | ≤ 0.5 |
| C4G G44A A45C G63A | ≤ 0.5 |
| C4G G44C C49G G56A C61G A65U A69G | 0.641 |
| C4G G48U C66U | ≤ 0.5 |
| C4G G50A G56A | 0.727 |
| C4G G51C U54A | ≤ 0.5 |
| C4G G56C A70G | ≤ 0.5 |
| C4G G58C C62U | 0.651 |
| C4G G63A | 0.813 |
| C4G G67A | 0.913 |
| C4G G67C | 0.883 |
| C4G G68A | 0.904 |
| C4G U7A A42C G48C | ≤ 0.5 |
| C4G U7A C11A A21C C29U C49U | ≤ 0.5 |
| C4G U7A C29U | 0.504 |
| C4G U7A G9A C11U C30G | 0.545 |
| C4G U7A U19C A20C C24U U53C | ≤ 0.5 |
| C4G U7C A20G C27A U59G | ≤ 0.5 |
| C4G U7C A45U G48C | ≤ 0.5 |

| Variant | yeast fitness |
| --- | --- |
| C4G U7C C27A | ≤ 0.5 |
| C4G U7C C27A A69U | 0.531 |
| C4G U7C C27A U59G | 0.574 |
| C4G U7G A36C A37C A57C C66U | ≤ 0.5 |
| C4G U7G A43C | 0.687 |
| C4G U7G A69U | ≤ 0.5 |
| C4G U7G G12C A20U G63A C66A | ≤ 0.5 |
| C4G U7G G63C | 0.521 |
| C4G U8A A14C G48A G63C | ≤ 0.5 |
| C4G U8A C31G | ≤ 0.5 |
| C4G U8A G12A C34A G50C | ≤ 0.5 |
| C4G U8A G12A G48A | 0.511 |
| C4G U8A G12A G48A A69C | 0.573 |
| C4G U8A G12A G48A C62U | ≤ 0.5 |
| C4G U8A G12A G58A | ≤ 0.5 |
| C4G U8C A15G C22G G23A C49A | ≤ 0.5 |
| C4G U8C C22G A42C C49U A57C | 0.676 |
| C4G U8C C24G C30G A43C | ≤ 0.5 |
| C4G U8C C24G U32G | ≤ 0.5 |
| C4G U8C C24G U47C | ≤ 0.5 |
| C4G U8C C24U A43G | 0.527 |
| C4G U8C C34G U47A C49A A65G | ≤ 0.5 |
| C4G U8C C60U G63C G68A | ≤ 0.5 |
| C4G U8C G18C A21C C55U | ≤ 0.5 |

| Variant | yeast fitness |
| --- | --- |
| C4G U8C G25A A42U | ≤ 0.5 |
| C4G U8C G25A A42U A69C | ≤ 0.5 |
| C4G U8C G51A C66A | ≤ 0.5 |
| C4G U8C U16A A21C C24G A45C G48A G67A | 0.53 |
| C4G U8G A42C C55U | ≤ 0.5 |
| C4G U8G C24A C31G G50A A69U | ≤ 0.5 |
| C4G U8G G9A C11U | 0.562 |
| C4G U8G G9A C11U C34G C49U | ≤ 0.5 |
| C4G U8G G9A C11U C49A | ≤ 0.5 |
| C4G U13A A21C A43U A45G | 0.559 |
| C4G U13A C29U A40C | ≤ 0.5 |
| C4G U13A C30G | ≤ 0.5 |
| C4G U13A C33G A36G | ≤ 0.5 |
| C4G U13A G17C C30U | 0.657 |
| C4G U13A G63A | ≤ 0.5 |
| C4G U13A G68C | 0.541 |
| C4G U13A U53A A65G | ≤ 0.5 |
| C4G U13C | 0.886 |
| C4G U13C C49U C60G A65U | ≤ 0.5 |
| C4G U13G | 0.882 |
| C4G U13G C66U | 0.564 |
| C4G U16A | 0.9 |
| C4G U16A A36C | 0.579 |
